Data set [1] relates to Staphylococcus aureus. Kind of data set: Antibacterial activity against rifampicin resistant Staphylococcus aureus harboring RpoBH481Y mutant assessed as inhibition of bacterial growth. In kind it is functional.
Data set [2] deals with Staphylococcus aureus. Kind of data set: Antibacterial activity against wild type Staphylococcus aureus assessed as inhibition of bacterial growth. It counts as functional.
Data set [3] concerns Staphylococcus aureus. As to the kind of experiment: Antibacterial activity against ciprofloxacin resistant Staphylococcus aureus harboring ParCS80F and GyrAS84L double mutant assessed as inhibition of bacterial growth. In kind it is functional.
The test system of data set [4] is Staphylococcus aureus. Kind of data set: Antibacterial activity against Staphylococcus aureus harboring RpoBH481Y/ParCS80F/GyrAS84L triple mutant assessed as inhibition of bacterial growth. It counts as functional.
Data set [5] relates to Escherichia coli. As to the kind of experiment: Antibacterial activity against Escherichia coli assessed as inhibition of bacterial growth. It counts as functional. Put shortly: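 Run in duplicate, with the same result obtained in each trial.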
Data set [6] has as its system HEK293. As to the kind of experiment: Cytotoxicity against HEK293 cells. It counts as toxicity, cell-based, Homo sapiens.

≈ marks a conversion by molar mass, not a printed value.

For orientation: MIC means the least concentration at which growth counts as inhibited. For orientation: IC50 means the concentration needed to halve the response being measured. A low value points to inhibition by little substance. On to `COc1c(N2CCCC(N(C)CCCNc3cc(O)c4nc5c6c7c8c(C)c(O)c6c(=O)c(c-5oc4c3)NC(=O)/C(C)=C\C=C\[C@H](C(C)OC(=O)C(C)(C)CC(=O)O)[C@H](O)[C@@H](C)[C@@H](O)[C@@H](C)[C@H](OC(C)=O)[C@H](C)[C@@H](O[C@H]3C[C@@H]4OCO[C@@H]4[C@@H](C)O3)/C=C/O[C@@](C)(O8)C7=O)C2)c(F)cc2c(=O)c(C(=O)O)cn(C3CC3)c12` (stereo partly specified), for which the MIC in data set [1] was 16 µg/mL (≈ 10.4 µM); in data set [2], 8 µg/mL (≈ 5.22 µM); in data set [3], 8 µg/mL (≈ 5.22 µM); in data set [4], over 64 µg/mL; in data set [5], over 64 µg/mL. Besides, the IC50 in data set [6] was over 64 µg/mL.
Regarding `CC(=O)O[C@H]1[C@H](C)[C@H](O)[C@H](C)[C@@H](O)[C@@H](C(C)OC(=O)C(C)(C)CC(=O)O)/C=C/C=C(/C)C(=O)Nc2c3oc4cc(NC5(c6c(F)cc7c(=O)c(C(=O)O)cn8c7c6OC[C@@H]8C)CC5)cc(O)c4nc-3c3c4c(c(C)c(O)c3c2=O)O[C@](C)(O/C=C/[C@H](O[C@H]2C[C@@H]3OCO[C@@H]3[C@@H](C)O2)[C@H]1C)C4=O` (stereo partly specified), the MIC was 32 µg/mL (≈ 22.8 µM) in data set [1]; 8 µg/mL (≈ 5.7 µM) in data set [2]; 8 µg/mL (≈ 5.7 µM) in data set [3]; over 64 µg/mL in data set [4]; 4 µg/mL (≈ 2.85 µM) in data set [5]. This molecule gave an IC50 in data set [6] of over 64 µg/mL.
Regarding `CC(=O)O[C@H]1[C@H](C)[C@H](O)[C@H](C)[C@@H](O)[C@@H](C(C)OC(=O)C(C)(C)CC(=O)O)/C=C/C=C(/C)C(=O)Nc2c3oc4cc(NCCCCCCCCC(=O)N5Cc6cc(-c7ccc8c(=O)c(C(=O)O)cn(C9CC9)c8c7OC(F)F)ccc6[C@H]5C)cc(O)c4nc-3c3c4c(c(C)c(O)c3c2=O)O[C@](C)(O/C=C/[C@H](O[C@H]2C[C@@H]3OCO[C@@H]3[C@@H](C)O2)[C@H]1C)C4=O` (stereo partly specified), the MIC was 8 µg/mL (≈ 4.8 µM) in data set [1]; 4 µg/mL (≈ 2.4 µM) in data set [2]; 4 µg/mL (≈ 2.4 µM) in data set [3]; over 64 µg/mL in data set [4]; over 64 µg/mL in data set [5]. Moreover, the IC50 in data set [6] was over 64 µg/mL.
As to `COc1c(N2C[C@@H]3CCCN(c4cc(O)c5nc6c7c8c9c(C)c(O)c7c(=O)c(c-6oc5c4)NC(=O)/C(C)=C\C=C\[C@H](C(C)OC(=O)C(C)(C)CC(=O)O)[C@H](O)[C@@H](C)[C@@H](O)[C@@H](C)[C@H](OC(C)=O)[C@H](C)[C@@H](O[C@H]4C[C@@H]5OCO[C@@H]5[C@@H](C)O4)/C=C/O[C@@](C)(O9)C8=O)[C@@H]3C2)c(F)cc2c(=O)c(C(=O)O)cn(C3CC3)c12` (stereo partly specified), the MIC in data set [1] was 8 µg/mL (≈ 5.38 µM); in data set [2], 0.5 µg/mL (≈ 0.336 µM); in data set [3], 0.5 µg/mL (≈ 0.336 µM); in data set [4], over 64 µg/mL; in data set [5], 32 µg/mL (≈ 21.5 µM). This molecule had an IC50 in data set [6] of over 64 µg/mL.
In the case of `CO/N=C1\CN(c2nc3c(cc2F)c(=O)c(C(=O)O)cn3C2CC2)CC1CNC(=O)CC(C)(C)C(=O)OC(C)[C@H]1/C=C/C=C(/C)C(=O)NC2=CC(=O)c3c(c(O)c(C)c4c3C(=O)[C@@](C)(O/C=C/[C@H](O[C@H]3C[C@@H]5OCO[C@@H]5[C@@H](C)O3)[C@@H](C)[C@@H](OC(C)=O)[C@H](C)[C@H](O)[C@H](C)[C@H]1O)O4)C2=O` (stereo partly specified), the MIC in data set [1] was over 64 µg/mL; in data set [2] it was 16 µg/mL (≈ 11.8 µM); in data set [3] it was 8 µg/mL (≈ 5.91 µM); in data set [4], over 64 µg/mL; in data set [5] it was over 64 µg/mL. This molecule came in with a half-maximal inhibitory concentration (IC50) in data set [6] of over 64 µg/mL.
For `CC(=O)O[C@H]1[C@H](C)[C@H](O)[C@H](C)[C@@H](O)[C@@H](C(C)OC(=O)C(C)(C)CC(=O)O)/C=C/C=C(/C)C(=O)Nc2c3oc4cc(N5CCN(c6cc7c(cc6F)c(=O)c(C(=O)O)cn7C6CC6)CC5)cc(O)c4nc-3c3c4c(c(C)c(O)c3c2=O)O[C@](C)(O/C=C/[C@H](O[C@H]2C[C@@H]3OCO[C@@H]3[C@@H](C)O2)[C@H]1C)C4=O` (stereo partly specified), the MIC in data set [1] was 32 µg/mL (≈ 22.6 µM); in data set [2] it was 0.5 µg/mL (≈ 0.353 µM); in data set [3] it was 0.5 µg/mL (≈ 0.353 µM); in data set [4], over 64 µg/mL; in data set [5], 8 µg/mL (≈ 5.65 µM). In data set [6], this molecule gave a concentration for half-maximal inhibition (IC50) of over 64 µg/mL.

(Values after ChEMBL document CHEMBL5143539, “Synthesis and evaluation of dual-action kanglemycin-fluoroquinolone hybrid antibiotics” (Bioorg Med Chem Lett, 2022).)
